Experimental data pooled from the literature.
Compare with care: the assays were run in different laboratories.
Cell line: HepG2
Observed: cell growth or viability

CCOC(=O)c1ccc(-n2c(N)c(C#N)c(CC#N)c(C#N)c2=O)cc1  viability (MTT; 1.56 µM; 24 h): 100%
O=[N+]([O-])c1ccc(-c2nc3ccccc3n2Cc2ccccc2)cc1  IC50 (MTT): 7.8 µM
CCn1cc(-c2nc(C)no2)c(=O)c2cc(F)c(N3CCC(c4ccccc4)CC3)cc21  EC50 (ATP luminescence; 48 h): > 40 µM
Cc1ccc2nc(-c3ccc([N+](=O)[O-])cc3)n(Cc3ccc(Cl)cc3)c2c1  IC50 (MTT): 5.53 µM
O=C(CN1C(=O)/C(=C/c2ccccc2)SC1=S)Nc1ccccc1  inhibition (MTT; 10 µM): 31.3%
CN1CCN(CCn2cccc2/C=N/NC(=O)Nc2cc3c(Nc4ccc(F)c(Cl)c4)ncnc3cc2O[C@H]2CCOC2)CC1  IC50 (MTT; 72 h): 0.15 µM
c1ccc2[nH]c(-c3ccc4c(c3)OCO4)nc2c1  IC50 (MTT; 48 h): > 100 µM
COc1ccc(NC(=O)c2c(Nc3ccccc3)sc(C(=O)NN=Cc3ccc(C)cc3)c2NC(C)=O)cc1  viability (SRB; 100 µM; 48 h): 57.3%
O=C(CN1C(=O)/C(=C/c2ccccn2)SC1=S)Nc1ccccc1  inhibition (MTT; 10 µM): 10.2%
CCOC(=O)c1ccc(NC(=O)C2=C3C(=Nc4ccccc43)NC2=O)cc1  viability (MTT; 3.125 µM; 24 h): 100%
CCn1cc(-c2nc(C)no2)c(=O)c2cc(F)c(N3CCC(C)CC3)cc21  EC50 (ATP luminescence; 48 h): > 40 µM
COc1cccc(/C=C2\SC(=S)N(CC(=O)Nc3ccccc3)C2=O)c1  inhibition (MTT; 10 µM): 13.9%
Cc1cc(=O)oc2ccc(-c3cc(-c4cccc(Cl)c4)nc(N)n3)c(O)c12  inhibition (MTT; 128 µg/mL; 72 h): 31%
CCn1cc(-c2nc(C)no2)c(=O)c2cc(F)c(N3CCC4(CC3)CC4)cc21  EC50 (ATP luminescence; 48 h): > 40 µM
CCOc1ccc(-c2nc3ccc(C)cc3[nH]2)cc1  IC50 (MTT; 48 h): 27.4 µM
Cc1cc(=O)oc2ccc(-c3cc(-c4ccc(Br)cc4)nc(N)n3)c(O)c12  inhibition (MTT; 32 µg/mL; 72 h): 8%
Cc1cc(Nc2ccc(C(=O)N/N=C/c3nc4ccccc4[nH]3)cc2)c2cccc(O)c2n1  inhibition (MTT; 20 µM): 46.4%
CC(=O)O[C@H]1C(=O)[C@@]2(C)[C@H]([C@H](OC(=O)c3ccccc3)[C@]3(O)C[C@H](OC(=O)[C@H](O)[C@@H](NC(=O)c4ccccc4)c4ccccc4)C(C)=C1C3(C)C)[C@]1(OC(C)=O)CO[C@@H]1C[C@@H]2O  IC50 (MTT): 4.75 µM
Cc1cc(=O)oc2ccc(-c3cc(-c4ccccc4)nc(N)n3)c(O)c12  inhibition (MTT; 2 µg/mL; 72 h): 0%
COc1ccc(NC(=O)c2c(Nc3ccccc3)sc(C(=O)NN=Cc3cc(OC)c(OC)c(OC)c3)c2NC(C)=O)cc1  viability (SRB; 100 µM; 48 h): 33.9%
CC(=O)Nc1cccc(-n2c(=O)n(C3CC3)c(=O)c3c(Nc4ccc(I)cc4F)n(C)c(=O)c(C)c32)c1  viability (resazurin; 780 pM; 72 h): 99.5%
O=C(CN1C(=O)/C(=C/c2ccncc2)SC1=S)Nc1ccccc1  inhibition (MTT; 10 µM): 11.8%
CCOC(=O)c1ccc(-n2c(C)cc(/C=C/c3ccc(OC)cc3)c(C#N)c2=O)cc1  viability (MTT; 12.5 µM; 24 h): 83.5%
CCNC(=O)c1cn(CC)c2cc(N3CCC(C)CC3)c(F)cc2c1=O  EC50 (ATP luminescence; 48 h): > 40 µM
COc1cccc2c1C(=O)c1c(O)c3c(c(O)c1C2=O)C[C@@](O)(C(=O)CO)C[C@@H]3O[C@H]1C[C@H](N)[C@H](O)[C@H](C)O1  viability (MTT; 100 µM; 24 h): 6.3%
CC(C)(CO)Cn1nc(-c2ccc3cc(OC4CC4)ccc3c2)c2c(N)ncnc21  GI50: > 10 µM
COc1ccc(NC(=O)c2c(Nc3ccccc3)sc(C#N)c2NC(=O)CNc2ccccc2)cc1  viability (SRB; 10 µM; 48 h): 90.4%
CCOC(=O)c1ccc(-n2c(C)cc(/C=C/c3ccc(OCC)cc3)c(C#N)c2=O)cc1  viability (MTT; 12.5 µM; 24 h): 90.3%
CCn1cc(-c2nc(C)no2)c(=O)c2cc(F)c(N3CCC(C)(C)CC3)cc21  EC50 (ATP luminescence; 48 h): > 40 µM
COc1ccc(NC(=O)c2c(Nc3ccccc3)sc(C(=O)NN=Cc3ccc(Br)cc3)c2NC(C)=O)cc1  viability (SRB; 10 nM; 48 h): 92.7%
O=C(N/N=C/CN1CCCCC1)Nc1cc2c(Nc3ccc(F)c(Cl)c3)ncnc2cc1O[C@H]1CCOC1  IC50 (MTT; 72 h): 0.42 µM
Cc1ccc(-c2cc(-c3ccc4oc(=O)cc(C)c4c3O)nc(N)n2)cc1  inhibition (MTT; 32 µg/mL; 72 h): 0%
CN1CCN(C/C=N/NC(=O)Nc2cc3c(Nc4ccc(F)c(Cl)c4)ncnc3cc2O[C@H]2CCOC2)CC1  IC50 (MTT; 72 h): 3.28 µM
COc1ccc(NC(=O)c2c(Nc3ccccc3)sc(C#N)c2NC(=O)CNc2ccccc2Cl)cc1  viability (SRB; 10 µM; 48 h): 79.2%
Cc1ccc2nc(-c3ccco3)n(Cc3ccccc3)c2c1  IC50 (MTT): 55.5 µM
COc1ccc(NC(=O)c2c(Nc3ccccc3)sc(C#N)c2NC(=O)CNc2ccc(OC)c(OC)c2)cc1  viability (SRB; 10 µM; 48 h): 71.4%
CCOC(=O)c1ccc(-n2c(-c3ccc(C)cc3)cc(-c3ccc(O)cc3)c(C#N)c2=O)cc1  viability (MTT; 100 µM; 24 h): 18.3%
COc1ccc(NC(=O)c2c(Nc3ccccc3)sc(C#N)c2NC(=O)CNc2ccc(C)cc2)cc1  viability (SRB; 100 µM; 48 h): 62.3%
CCOc1cc(-c2nc3ccc(C)cc3[nH]2)ccc1O  IC50 (MTT; 48 h): 77.1 µM
COc1ccc(-c2cc(-c3ccc4oc(=O)cc(C)c4c3O)nc(N)n2)cc1  inhibition (MTT; 2 µg/mL; 72 h): 0%
COc1cccc(NC(=O)CN2C(=O)/C(=C/c3ccccc3)SC2=S)c1  inhibition (MTT; 10 µM): 11.8%
C[C@H]1[C@@H](CC(=O)NCC(=O)N[C@@H](CC(=O)NC(C)(C)C)C(=O)NCCNC(=O)c2cc(-c3ccccc3F)ccc2F)O[C@@H]2O[C@@]3(C)CC[C@H]4[C@H](C)CC[C@@H]1[C@@]24OO3  EC50 (ATP luminescence; 72 h): 5.8 µM
CCn1cc(-c2ccccn2)c(=O)c2cc(F)c(N3CCC(C)CC3)cc21  EC50 (ATP luminescence; 48 h): > 40 µM
CSc1ccc(-c2nc3ccc(C)cc3[nH]2)cc1  IC50 (MTT; 48 h): > 100 µM
Cc1cc(=O)oc2ccc(-c3cc(-c4ccc(Cl)cc4)nc(N)n3)c(O)c12  inhibition (MTT; 2 µg/mL; 72 h): 16%
Cc1cc(Nc2ccc(C(=O)N/N=C/c3ccc(C)s3)cc2)c2cccc(O)c2n1  inhibition (MTT; 20 µM): 46.3%
O=C(CN1C(=O)/C(=C/c2ccc([N+](=O)[O-])cc2)SC1=S)Nc1ccccc1  inhibition (MTT; 10 µM): 22.6%
COc1ccc(NC(=O)c2c(Nc3ccccc3)sc(C#N)c2NC(=O)CNc2ccc(O)cc2)cc1  viability (SRB; 0.1 µM; 48 h): 85.6%
CCOC(=O)c1ccc(N2C(N)=C(C#N)C3(C(=O)Nc4ccccc43)C(C#N)=C2O)cc1 (stereo not shown)  viability (MTT; 12.5 µM; 24 h): 37.7%
